Source: PubChem BioAssay
SIRT5 inh – blocks human SIRT5 desuccinylation of peptide | inhibition, % at 15 µM | 1.1% of 330,000 active | Purified SirT5, succinyl-peptide AMC, trypsin-coupled fluorescence | Q9NXA8; in the data active means inhibition above about 15%; inconclusive means no clear call, values can overlap the other calls
Target sequence (Q9NXA8 whole entry, looked up): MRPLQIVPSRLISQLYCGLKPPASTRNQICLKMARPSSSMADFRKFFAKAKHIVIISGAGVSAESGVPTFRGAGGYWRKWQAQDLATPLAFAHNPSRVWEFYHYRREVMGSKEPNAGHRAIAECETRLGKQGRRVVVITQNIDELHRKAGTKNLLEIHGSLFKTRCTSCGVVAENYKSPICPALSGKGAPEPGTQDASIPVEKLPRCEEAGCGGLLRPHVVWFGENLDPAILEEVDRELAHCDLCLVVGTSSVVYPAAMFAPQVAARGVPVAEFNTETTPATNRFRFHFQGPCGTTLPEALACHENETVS
ERAP1 HTS inh – ERAP1 (human) enzyme inhibition. Q9NZ08. recombinant ERAP1, Leu-AMC fluorescence, 60 min. inhibition, % at 10.7 µM. 0.15% of 340,000 active;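 active means mean replicate inhibition of at least 30%, or all replicates individually reaching that 30% level; inactive means mean below 30% and not every replicate reaching it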;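 further: 0% = neutral control wells and 100% = L-leucinethiol positive control wells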
DENV2 CPE rescue – inhibitors of DENV2 cytopathic effect | DENV2-infected cells, cytopathic effect rescue, plate reader | CPE inhibition, % at 9.99 µM | 1.7% of 350,000 active; in the data active means CPE inhibition above about 20%, passing the limit was not always enough; inconclusive means no clear call, values can overlap the other calls; tested in BHK-21 cells;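 further: 0% = median of neutral control wells and 100% = median of positive control wells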
CAL PDZ FP-1 – blocks peptide binding to the human CAL PDZ domain; 0.92% of 300,000 active; purified CAL PDZ, TMR-peptide fluorescence polarization, 1 h; inhibition, % at 24.9 µM; AID 602252;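 active means mean inhibition of at least 30% with at least half of replicates also reaching 30%; inconclusive means no clear call, values can overlap the other calls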;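 further: 0% = DMSO neutral control and 100% = excess unlabeled competitor peptide PRC23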
S100A4 MyoIIA – blocks human S100A4 binding to myosin IIA peptide. 0.14% of 360,000 active. S100A4/TAMRA-MyoIIA peptide fluorescence polarization. inhibition, % at 10.7 µM. AID 652163. P26447;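 active means mean inhibition of at least 70% across replicates, with every replicate also reaching that level; inconclusive means mean inhibition reaches 70% but some replicates fall short; inactive means mean inhibition below 70%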
Target sequence (P26447 whole entry, looked up): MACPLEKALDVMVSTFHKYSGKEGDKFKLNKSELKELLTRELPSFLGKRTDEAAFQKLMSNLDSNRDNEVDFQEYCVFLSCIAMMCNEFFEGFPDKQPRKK
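Material: S100A4 monomer (human). Medium: Calcium-containing HEPES buffer, pH 7.2. Probe or stimulus: labelled myosin peptide probe, 5 nM. Compound dosing: one concentration per compound. Timing: polarization read 5 min after assay mix addition, stable 5–60 min. Benchmarks: DMSO as neutral control, TFP as positive control.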
CAL PDZ FP-2 – blocks peptide binding to human CAL PDZ domain; inhibition, % at 20 µM; Q9HD26; AID 504414; purified CAL PDZ, TMR-peptide fluorescence polarization, 1 h; 0.02% of 330,000 active;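 active means highest replicate inhibition of at least 40%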;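 further: plate controls were DMSO neutral control wells for no effect and unlabeled competitor peptide control wells for full effect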
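Test system: purified CerCALP PDZ construct; Compound dosing: one concentration, 20 µM compound; Also added: TMR-labelled reporter peptide T*-PRC34 bound in PDZ groove; Read-out: inhibition from polarization loss; Controls: unlabelled peptide and DMSO controls; Signal: FP readout, S and P plane fluorescence; Incubation: 1 h at RT.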
Active calls of the source: *; ? = inconclusive; . = no result given; ! = not active in a repeat. Rows were chosen to be rich in hits. Some 2.9% of all compounds tested hit in one or more screens of this group.

SMILES | SIRT5 inh | ERAP1 HTS inh | DENV2 CPE rescue | CAL PDZ FP-1 | S100A4 MyoIIA | CAL PDZ FP-2
CCC(=O)Nc1cccc(NC(=O)c2cc3ccccc3o2)c1 | . | . | . | -3 | . | -3
N#CC(Cc1ccccc1OC(F)F)c1nc2ccccc2[nH]1 (centres undefined) | -14 | -1 | 25* | -1 | 1 | 0
C[C@H](O)C#Cc1ccc2c(c1)O[C@H](CN(C)C(=O)CN(C)C)[C@@H](C)CN([C@@H](C)CO)S2(=O)=O | -1 | -1 | 2 | . | -10 | .
Cc1nc(-c2ccc(NC(=O)Cc3ccccc3)cc2)cs1 | 1 | 1 | 0 | 66* | 7 | .
CCS(=O)(=O)Nc1ccc2c(c1)C(=O)N(C)C[C@H](OC)[C@H](C)CN(C(=O)C1CC1)[C@@H](C)CO2 | -1 | 1 | -3 | . | -9 | .
O=C(c1ccccc1)c1ccc(OCC(O)CNCc2ccc(Cl)cc2)cc1 (centres undefined) | 3 | 0 | 3 | -4 | 1 | -2
Cc1cc(Br)ccc1NC(=O)CN(C)C(=O)COc1cccc2c1OC(C)(C)C2 | -2 | 1 | 91* | -3 | 3 | -1
COc1cccc(N2CCN(S(=O)(=O)c3cc4c(cc3C)N(C)CCO4)CC2)c1 | -1 | 2 | -1 | . | -1 | 0
O=C(N[C@H]1CC[C@@H](CCNS(=O)(=O)c2ccc(Cl)cc2)O[C@@H]1CO)c1ccccn1 | -2 | 0 | 53* | . | 15 | .
CCOC(=O)Cc1nc2ccccc2n(CC#N)c1=O | -1 | 5 | . | 76* | 19 | 0
O=C(NCc1ccc(F)cc1)[C@@H]1[C@@H](CO)[C@@H]2Cn3c(cccc3=O)[C@H]1N2C(=O)Cc1ccccn1 | -3 | -2 | 15 | . | -2 | .
O=C(c1ccncc1)N1CC(=O)N2[C@H](CO)[C@H](c3ccc(-c4cccnc4)cc3)[C@H]2C1 | 0 | 1 | 0 | . | -26 | .
COc1ccc(C(CNC(=O)Cc2ccccc2)N2CCCCC2)cc1 (centres undefined) | 1 | -1 | -1 | -2 | -21 | -3
CC1CCN(C(=O)COC(=O)CNC(=O)c2ccccc2F)CC1 | -3 | 0 | 69* | -1 | 1 | -2
Cc1noc(C)c1S(=O)(=O)N(C)C[C@H]1Oc2ccc(NC(=O)Cn3cnnn3)cc2CC(=O)N([C@H](C)CO)C[C@H]1C | 28* | 1 | -7 | . | 4 | .
COc1ccc(-c2nnn(CC(=O)N(CCN3CCOCC3)C(C(=O)NC3CCCC3)c3ccco3)n2)cc1 (centres undefined) | -1 | -6 | 11 | 53* | -2 | -1
CCC(=O)NC[C@@H]1N[C@@H](CO)[C@H]1c1ccc(-c2cccc(C#N)c2)cc1 | 0 | -3 | 2 | . | -8 | .
C[C@@H]1CN([C@H](C)CO)C(=O)c2cc(NC(=O)CCN3CCOCC3)ccc2O[C@@H]1CN(C)C(=O)Nc1ccc2c(c1)OCO2 | -5 | -2 | 50* | . | 5 | .
COc1ccc(NC(=O)N(C)C[C@H]2OCCCC[C@H](C)Oc3ccc(NS(=O)(=O)c4ccc(C)cc4)cc3C(=O)N([C@@H](C)CO)C[C@H]2C)cc1 | 4 | 1 | 5 | . | -4 | .
Cc1ccc(S(=O)(=O)Nc2ccc3c(c2)C(=O)N([C@H](C)CO)C[C@H](C)[C@@H](CN(C)S(=O)(=O)c2ccc(Cl)cc2)OCCCC[C@H](C)O3)cc1 | . | . | 37* | . | . | .
Cc1noc(C)c1NC(=O)Nc1ccc2c(c1)C(=O)N([C@H](C)CO)C[C@@H](C)[C@@H](CN(C)C(=O)Nc1ccc3c(c1)OCO3)OCCCC[C@@H](C)O2 | 2 | -2 | -1 | . | 11 | .
C[C@@H]1CN([C@H](C)CO)C(=O)c2cc(NS(=O)(=O)c3ccc(Cl)cc3)ccc2O[C@@H](C)CCCCO[C@H]1CN(C)S(=O)(=O)c1ccc(Cl)cc1 | . | . | 54* | . | . | .
O=C(CSc1n[nH]c(-c2cccs2)n1)NC1CCS(=O)(=O)C1 (centres undefined) | -3 | 35* | 5 | -2 | -4 | -2
C[C@H](CO)N1C[C@H](C)[C@H](CN(C)C(=O)Cc2ccccn2)Oc2cc(-c3cccc(C(=O)N(C)C)c3)ccc2S1(=O)=O | -4 | 0 | 15 | . | 24 | .
CC(NC(=O)CCC(=O)NCc1ccc(F)cc1)c1ccccc1 (centres undefined) | -6 | 2 | 6 | 88* | -5 | -1
SMILES | SIRT5 inh | ERAP1 HTS inh | DENV2 CPE rescue | CAL PDZ FP-1 | S100A4 MyoIIA | CAL PDZ FP-2
O=C(C1CCOCC1)N1C[C@H]2[C@@H](c3ccccc31)[C@H](CO)N2C(=O)c1ccccc1 | -2 | 3 | 11 | . | 3 | .
CCc1ccc(OCC(=O)NN2Cc3ccccc3C2=N)cc1 | 24* | 3 | 2 | -4 | -7 | -2
COc1ccc(C(=O)N2C[C@@H]3[C@H](c4ccccc42)[C@H](CO)N3C(=O)c2cccc(F)c2)cc1 | -2 | -1 | -8 | . | -32 | .
Cc1c(CC(=O)NCCCC(=O)O)c(=O)oc2cc3occ(-c4ccccc4)c3cc12 | 1 | -1 | -5 | -6 | -13 | -6
COc1cc(/C=C(/C#N)C(=O)NCCCc2ccccc2)ccc1OCC(=O)O | . | 35* | 3 | 23 | -5 | -1
Cn1nc(C(=O)NC2CCCCC2)c2c1-c1ccccc1SC2 | 9 | 5 | 4 | -1 | 1 | 0
COc1ccc(NC(=S)N2CCN(Cc3ccccc3)CC2)cc1 | 94* | 6 | 19 | -2 | -4 | -1
Cc1cccc(-c2ccc([C@H]3[C@H](CO)N4C(=O)CN(C(=O)NC5CCCCC5)C[C@@H]34)cc2)c1 | -1 | -2 | 0 | . | -7 | .
COc1ccc(NC(=O)Nc2ccc3c(c2)CC(=O)N([C@@H](C)CO)C[C@@H](C)[C@H](CN(C)Cc2ccc(-c4ccccc4)cc2)O3)cc1 | 0 | 1 | 8 | . | -77 | .
CCC(=O)Nc1ccc2c(c1)OC[C@H](C)N(Cc1ccccn1)C[C@@H](C)[C@H](OC)CN(C)C2=O | -1 | 2 | 32* | . | -10 | .
COC(=O)[C@H]1[C@H](CO)[C@H]2Cn3c(ccc(-c4ccccc4OC)c3=O)[C@H]2N1C(=O)c1cnccn1 | -3 | -2 | 3 | . | 6 | .
CCOc1ccc(NC(=O)Nc2cc(-c3ccccc3)sc2C(=O)OC)cc1 | 16* | 2 | 5 | -1 | -3 | 0
COc1ccc(NC(=O)N(C)C[C@H]2Oc3ccc(NC(=O)CCN4CCOCC4)cc3C(=O)N([C@H](C)CO)C[C@@H]2C)cc1 | 4 | -3 | 52*! | -1 | 2 | 1
C[C@@H]1CN([C@@H](C)CO)S(=O)(=O)c2ccc(C3=CCCCC3)cc2O[C@@H]1CN(C)Cc1cncnc1 | 5 | 2 | -5 | . | -4 | .
C[C@@H]1CN([C@H](C)CO)C(=O)c2cc(C3=CCCC3)cnc2O[C@@H]1CN(C)C(=O)Nc1ccccc1 | -9 | 3 | 34* | . | 0 | .
C[C@H]1CCCCO[C@@H](CN(C)Cc2ccccc2)[C@@H](C)CN([C@@H](C)CO)C(=O)c2cc(NC(=O)Nc3ccc(C(F)(F)F)cc3)ccc2O1 | 3 | -2 | -5 | . | -5 | .
CSc1ccccc1NC(=O)c1cnc2n(c1=O)CCS2 | 0 | 5 | ? | . | -1 | -1
COc1cccc(C(=O)Nc2ccc(C(F)(F)F)n(C)c2=O)c1 | 20* | 4 | -5 | 0 | 13 | -1
